{"source": "paper PMC6061410", "about": "(Clinical Drug Investigation, 2018)", "system": "healthy young and healthy elderly subjects", "experiment": "Safety and tolerability", "format": "in vivo, human", "outline": "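Adverse events were recorded by system organ class and preferred term in the treated set. This was 84 healthy young or elderly subjects randomised 3:1 to oral drug or placebo over 14 days, across seven ascending dose groups with a safety review before each escalation. Changes were assessed against the last pre-dose baseline measurement.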", "note": "Entries after “also recorded” stand apart in the source; their conditions may differ."}
{"compound": "C[C@@H](Oc1ccc(S(C)(=O)=O)cc1C(=O)N1C[C@@H]2C[C@]2(c2cc(C(F)(F)F)on2)C1)C(F)(F)F", "note": "[BI 425809]", "values": [{"measurement": "intensity of treatment-emergent AEs", "setting": "all dose groups", "result": "mild-to-moderate; also recorded: mild or moderate"}, {"measurement": "intensity of eye disorders", "setting": "both age groups", "result": "mild"}, {"measurement": "subjects who reported one or more AEs", "setting": "elderly subjects receiving the active drug", "result": 88.9, "unit": "%"}, {"measurement": "subjects with drug-related AEs", "setting": "elderly subjects who received BI 425809", "result": 77.8, "unit": "%"}, {"measurement": "Back pain", "setting": "elderly, 25 mg QD", "result": "1 (11.1) n (%)"}, {"measurement": "Constipation", "setting": "elderly, 25 mg QD", "result": "0 (–) n (%)"}, {"measurement": "Dizziness", "setting": "elderly, 25 mg QD", "result": "1 (11.1) n (%)"}, {"measurement": "Eye disorders", "setting": "elderly, 25 mg QD", "result": "1 (11.1) n (%)"}, {"measurement": "Folliculitis", "setting": "elderly, 25 mg QD", "result": "2 (22.2) n (%)"}, {"measurement": "Gastrointestinal disorders", "setting": "elderly, 25 mg QD", "result": "6 (66.7) n (%)"}, {"measurement": "General disorders and administration site conditions", "setting": "elderly, 25 mg QD", "result": "2 (22.2) n (%)"}, {"measurement": "Hard faeces", "setting": "elderly, 25 mg QD", "result": "2 (22.2) n (%)"}, {"measurement": "Headache", "setting": "elderly, 25 mg QD", "result": "1 (11.1) n (%)"}, {"measurement": "Infections and infestations", "setting": "elderly, 25 mg QD", "result": "3 (33.3) n (%)"}, {"measurement": "Injury, poisoning and procedural complications", "setting": "elderly, 25 mg QD", "result": "2 (22.2) n (%)"}, {"measurement": "Musculoskeletal and connective tissue disorders", "setting": "elderly, 25 mg QD", "result": "1 (11.1) n (%)"}, {"measurement": "Nasopharyngitis", "setting": "elderly, 25 mg QD", "result": "1 (11.1) n (%)"}, {"measurement": "Nausea", "setting": "elderly, 25 mg QD", "result": "1 (11.1) n (%)"}, {"measurement": "Nervous system disorder", "setting": "elderly, 25 mg QD", "result": "2 (22.2) n (%)"}, {"measurement": "Psychiatric disorders", "setting": "elderly, 25 mg QD", "result": "2 (22.2) n (%)"}, {"measurement": "Subjects with AEs leading to study discontinuation", "setting": "elderly, 25 mg QD", "result": "0 (–) n (%)"}, {"measurement": "Subjects with investigator-defined drug-related AEs", "setting": "elderly, 25 mg QD", "result": "6 (66.7) n (%)"}, {"measurement": "Total with AEs", "setting": "elderly, 25 mg QD", "result": "8 (88.9) n (%)"}, {"measurement": "Venepuncture site haematoma", "setting": "elderly, 25 mg QD", "result": "1 (11.1) n (%)"}, {"measurement": "Vomiting", "setting": "elderly, 25 mg QD", "result": "1 (11.1) n (%)"}, {"measurement": "Back pain", "setting": "elderly, 50 mg QD", "result": "1 (11.1) n (%)"}, {"measurement": "Constipation", "setting": "elderly, 50 mg QD", "result": "4 (44.4) n (%)"}, {"measurement": "Dizziness", "setting": "elderly, 50 mg QD", "result": "2 (22.2) n (%)"}, {"measurement": "Eye disorders", "setting": "elderly, 50 mg QD", "result": "1 (11.1) n (%)"}, {"measurement": "Folliculitis", "setting": "elderly, 50 mg QD", "result": "1 (11.1) n (%)"}, {"measurement": "Gastrointestinal disorders", "setting": "elderly, 50 mg QD", "result": "5 (55.6) n (%)"}, {"measurement": "General disorders and administration site conditions", "setting": "elderly, 50 mg QD", "result": "4 (44.4) n (%)"}, {"measurement": "Hard faeces", "setting": "elderly, 50 mg QD", "result": "0 (–) n (%)"}, {"measurement": "Headache", "setting": "elderly, 50 mg QD", "result": "1 (11.1) n (%)"}, {"measurement": "Infections and infestations", "setting": "elderly, 50 mg QD", "result": "3 (33.3) n (%)"}, {"measurement": "Injury, poisoning and procedural complications", "setting": "elderly, 50 mg QD", "result": "0 (–) n (%)"}, {"measurement": "Musculoskeletal and connective tissue disorders", "setting": "elderly, 50 mg QD", "result": "2 (22.2) n (%)"}, {"measurement": "Nasopharyngitis", "setting": "elderly, 50 mg QD", "result": "1 (11.1) n (%)"}, {"measurement": "Nausea", "setting": "elderly, 50 mg QD", "result": "1 (11.1) n (%)"}, {"measurement": "Nervous system disorder", "setting": "elderly, 50 mg QD", "result": "3 (33.3) n (%)"}, {"measurement": "Psychiatric disorders", "setting": "elderly, 50 mg QD", "result": "2 (22.2) n (%)"}, {"measurement": "Subjects with AEs leading to study discontinuation", "setting": "elderly, 50 mg QD", "result": "1 (11.1) n (%)"}, {"measurement": "Subjects with investigator-defined drug-related AEs", "setting": "elderly, 50 mg QD", "result": "8 (88.9) n (%)"}, {"measurement": "Total with AEs", "setting": "elderly, 50 mg QD", "result": "8 (88.9) n (%)"}, {"measurement": "Venepuncture site haematoma", "setting": "elderly, 50 mg QD", "result": "4 (44.4) n (%)"}, {"measurement": "Vomiting", "setting": "elderly, 50 mg QD", "result": "1 (11.1) n (%)"}, {"measurement": "Back pain", "setting": "elderly, Total BI n = 18", "result": "2 (11.1) n (%)"}, {"measurement": "Constipation", "setting": "elderly, Total BI n = 18", "result": "4 (22.2) n (%)"}, {"measurement": "Dizziness", "setting": "elderly, Total BI n = 18", "result": "3 (16.7) n (%)"}, {"measurement": "Eye disorders", "setting": "elderly, Total BI n = 18", "result": "2 (11.1) n (%)"}, {"measurement": "Folliculitis", "setting": "elderly, Total BI n = 18", "result": "3 (16.7) n (%)"}, {"measurement": "Gastrointestinal disorders", "setting": "elderly, Total BI n = 18", "result": "11 (61.1) n (%)"}, {"measurement": "General disorders and administration site conditions", "setting": "elderly, Total BI n = 18", "result": "6 (33.3) n (%)"}, {"measurement": "Hard faeces", "setting": "elderly, Total BI n = 18", "result": "2 (11.1) n (%)"}, {"measurement": "Headache", "setting": "elderly, Total BI n = 18", "result": "2 (11.1) n (%)"}, {"measurement": "Infections and infestations", "setting": "elderly, Total BI n = 18", "result": "6 (33.3) n (%)"}, {"measurement": "Injury, poisoning and procedural complications", "setting": "elderly, Total BI n = 18", "result": "2 (11.1) n (%)"}, {"measurement": "Musculoskeletal and connective tissue disorders", "setting": "elderly, Total BI n = 18", "result": "3 (16.7) n (%)"}, {"measurement": "Nasopharyngitis", "setting": "elderly, Total BI n = 18", "result": "2 (11.1) n (%)"}, {"measurement": "Nausea", "setting": "elderly, Total BI n = 18", "result": "2 (11.1) n (%)"}, {"measurement": "Nervous system disorder", "setting": "elderly, Total BI n = 18", "result": "5 (27.8) n (%)"}, {"measurement": "Psychiatric disorders", "setting": "elderly, Total BI n = 18", "result": "4 (22.2) n (%)"}, {"measurement": "Subjects with AEs leading to study discontinuation", "setting": "elderly, Total BI n = 18", "result": "1 (5.6) n (%)"}, {"measurement": "Subjects with investigator-defined drug-related AEs", "setting": "elderly, Total BI n = 18", "result": "14 (77.8) n (%)"}, {"measurement": "Total with AEs", "setting": "elderly, Total BI n = 18", "result": "16 (88.9) n (%)"}, {"measurement": "Vomiting", "setting": "elderly, Total BI n = 18", "result": "2 (11.1) n (%)"}, {"measurement": "dose dependency of AEs", "setting": "frequency of subjects with drug-related AE across treatment groups", "result": "no dose dependency was observed; also recorded: not dose dependent"}, {"measurement": "tolerability", "setting": "multiple doses 10–75 mg QD or 75 mg BID (young), 25 or 50 mg QD (elderly)", "result": "generally well tolerated"}, {"measurement": "serious AEs", "setting": "part 1, all dose groups", "result": "no serious adverse events occurred; also recorded: no serious AEs were reported"}, {"measurement": "subjects who experienced one or more AEs", "setting": "young subjects, part 1, active-treatment arm", "result": 66.7, "unit": "%"}, {"measurement": "subjects with drug-related AEs", "setting": "young subjects, part 1, receiving BI 425809", "result": 60.0, "unit": "%"}, {"measurement": "Dizziness", "setting": "young, part 1, 10 mg QD", "result": "1 (11.1) n (%)"}, {"measurement": "Eye disorders", "setting": "young, part 1, 10 mg QD", "result": "0 (–) n (%)"}, {"measurement": "Gastrointestinal disorders", "setting": "young, part 1, 10 mg QD", "result": "0 (–) n (%)"}, {"measurement": "General disorders and administration site conditions", "setting": "young, part 1, 10 mg QD", "result": "0 (–) n (%)"}, {"measurement": "Headache", "setting": "young, part 1, 10 mg QD", "result": "3 (33.3) n (%)"}, {"measurement": "Infections and infestations", "setting": "young, part 1, 10 mg QD", "result": "1 (11.1) n (%)"}, {"measurement": "Insomnia", "setting": "young, part 1, 10 mg QD", "result": "0 (–) n (%)"}, {"measurement": "Musculoskeletal and connective tissue disorders", "setting": "young, part 1, 10 mg QD", "result": "1 (11.1) n (%)"}, {"measurement": "Nasopharyngitis", "setting": "young, part 1, 10 mg QD", "result": "0 (–) n (%)"}, {"measurement": "Nervous system disorder", "setting": "young, part 1, 10 mg QD", "result": "4 (44.4) n (%)"}, {"measurement": "Ocular discomfort", "setting": "young, part 1, 10 mg QD", "result": "0 (–) n (%)"}, {"measurement": "Psychiatric disorders", "setting": "young, part 1, 10 mg QD", "result": "0 (–) n (%)"}, {"measurement": "Subjects with AEs leading to study discontinuation", "setting": "young, part 1, 10 mg QD", "result": "0 (–) n (%)"}, {"measurement": "Subjects with investigator-defined drug-related AEs", "setting": "young, part 1, 10 mg QD", "result": "4 (44.4) n (%)"}, {"measurement": "Total with AEs", "setting": "young, part 1, 10 mg QD", "result": "5 (55.6) n (%)"}, {"measurement": "Vision blurred", "setting": "young, part 1, 10 mg QD", "result": "0 (–) n (%)"}, {"measurement": "Dizziness", "setting": "young, part 1, 25 mg QD", "result": "0 (–) n (%)"}, {"measurement": "Eye disorders", "setting": "young, part 1, 25 mg QD", "result": "2 (22.2) n (%)"}, {"measurement": "Gastrointestinal disorders", "setting": "young, part 1, 25 mg QD", "result": "3 (33.3) n (%)"}]}
